# Compound activity as filed in PubChem.
# Rows were chosen to be rich in hits. Some 3.6% of all compounds tested hit in one or more screens of this group.
# PAFAH1B3 FP inh: PAFAH1B3 (human) inhibition | recombinant PAFAH1B3, FP-rhodamine probe, fluorescence polarization | inhibition, % at 3.39 µM | 340,000 compounds, 0.28% hits | AID 492972;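 active = inhibition above the screen-wide average of all tested compounds plus 3 SD, cut at about 25% in these data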;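 note: 0% = enzyme with DMSO only and 100% = wells lacking PAFAH1B3 protein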
# Target sequence (Q15102 whole entry, looked up): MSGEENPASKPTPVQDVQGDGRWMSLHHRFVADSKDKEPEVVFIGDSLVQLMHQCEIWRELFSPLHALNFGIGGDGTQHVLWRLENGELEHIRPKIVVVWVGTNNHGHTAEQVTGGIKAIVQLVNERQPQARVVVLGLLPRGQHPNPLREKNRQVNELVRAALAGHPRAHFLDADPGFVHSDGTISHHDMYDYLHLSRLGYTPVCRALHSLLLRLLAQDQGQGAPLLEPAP
# IMP-1 inhibitor: inhibitors of Pseudomonas aeruginosa IMP-1 metallo-beta-lactamase. inhibition, % at 5.6 µM. 290,000 compounds, 0.45% hits. AID 1556. purified IMP-1, nitrocefin hydrolysis, epi-absorbance fluorescence;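 active = inhibition above the mean plus 3 SD of all compounds in the same screening run, cut at about 4.5% in these data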;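 note: 0% = IMP-1 with DMSO and 100% = DMSO wells lacking enzyme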
#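 System: purified IMP-1; amount: IMP-1 0.2 nM before substrate addition; compound: single dose, 5.6 µM; times: 25 °C, 15 min preincubation, 25 min reaction; signal: Epi-absorbance via hydrolysed-nitrocefin quenching of white-plate fluorescence, 480/530 nm, EDTA stop; benchmarks: DMSO with and without IMP-1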
# VIM-2 inh: inhibitors of Pseudomonas aeruginosa VIM-2 metallo-beta-lactamase. AID 1527. purified VIM-2, nitrocefin hydrolysis, epi-absorbance fluorescence. inhibition, % at 5.6 µM. 290,000 compounds, 0.89% hits;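 active = inhibition above the mean of all tested compounds plus 3 SD, cutoff set per screening run, cut at about 7.5% in these data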;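 note: red hydrolysis product quenches plate fluorescence so inhibitors raise well fluorescence; 0% = enzyme with DMSO and 100% = DMSO without enzyme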
# pPAFAH inh: pPAFAH (human) enzyme inhibition. Q13093. recombinant pPAFAH, FP-rhodamine probe fluorescence polarization. inhibition, % at 3.39 µM. 330,000 compounds, 1.5% hits. AID 463082;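 active = inhibition above the mean inhibition across the screen plus 3 SD, cut at about 25% in these data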;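 note: inhibitors block binding of the rhodamine activity-based probe so polarization drops; 0% = enzyme with DMSO and 100% = wells lacking pPAFAH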
# PAFAH2 inh: inhibitors of human PAFAH2; Q99487; recombinant PAFAH2, FP-rhodamine activity probe, fluorescence polarization; inhibition, % at 3.39 µM; 340,000 compounds, 0.99% hits;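 active = inhibition above the mean over all tested compounds plus 3 SD, cut at about 30% in these data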;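 note: inhibitors block probe labeling of enzyme so polarization drops; 0% = enzyme with DMSO and 100% = wells lacking PAFAH2 protein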
# PAFAH1B2 FP inh: blocks human PAF acetylhydrolase 1b catalytic subunit 2; recombinant PAFAH1B2, FP-rhodamine activity probe, fluorescence polarization; inhibition, % at 3.39 µM; 340,000 compounds, 1.2% hits; AID 492953;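 active = inhibition above the mean of all tested compounds plus 3 SD, cut at about 24% in these data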;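 note: 0% = enzyme with DMSO and 100% = wells lacking PAFAH1B2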
# Target sequence (P68402 whole entry, looked up): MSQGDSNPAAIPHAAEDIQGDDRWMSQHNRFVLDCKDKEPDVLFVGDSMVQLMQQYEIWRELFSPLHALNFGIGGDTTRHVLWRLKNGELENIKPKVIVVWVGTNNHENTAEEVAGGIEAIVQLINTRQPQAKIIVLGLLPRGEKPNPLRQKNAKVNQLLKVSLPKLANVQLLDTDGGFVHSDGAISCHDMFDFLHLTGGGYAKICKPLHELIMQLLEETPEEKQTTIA
# The depositor's hits bear a star; / = not tested or not shown.
SMILES,PAFAH1B3 FP inh,IMP-1 inhibitor,VIM-2 inh,pPAFAH inh,PAFAH2 inh,PAFAH1B2 FP inh
CC(=O)NCCC(=O)Nc1ncc(S(=O)(=O)c2ccc([N+](=O)[O-])cc2)s1,7.2,/,/,-1.1,5.5,25.9*
O=C(O)c1cccc2cccc(-c3c4ccc(=O)c(O)c-4oc4c(O)c(O)ccc34)c12,65.8*,/,/,/,69.0*,62.2*
Cc1ccccc1NS(=O)(=O)c1ccc(C)c(C(=O)N2CCOCC2)c1,3.9,-2.6,-2.4,33.5*,-2.7,-1.1
COc1ccc(CCNC(=O)c2ccc(Cl)c(S(=O)(=O)N3CCCC3)c2)cc1,4.1,/,/,4.9,-0.6,-0.1
C[C@@]12C(=O)N(CCc3c[nH]c4ccccc34)CC(=O)N1[C@H]1c3ccccc3OC[C@@H]1[C@@H]2c1ccccc1,1.5,/,/,-5.6,-1.9,3.8
COC1=CC(=O)c2ccccc2C1=O,42.7*,/,/,0.2,9.5,14.5
COc1cc(CNc2ccc(N3CCN(C(C)=O)CC3)cc2)ccc1OCc1ccc(F)cc1,8.7,-10.7,-1.7,31.0*,2.4,8.8
CC(CCc1ccccc1)NS(=O)(=O)c1ccccc1F (configuration not stated),6.1,-4.8,-1.3,3.8,3.7,29.2*
O=C(COc1ccccc1)N[C@@H]1c2ccccc2CC[C@H]1OCc1ccccc1,-1.5,/,/,5.6,3.9,1.5
CS(=O)(=O)c1ccc(C(=O)Nc2nc(-c3ccco3)c(-c3ccco3)s2)cc1,7.9,/,/,/,9.0,11.1
C[C@H](CO)N1C[C@H](C)[C@@H](CN(C)S(=O)(=O)c2ccccc2)Oc2c(NC(=O)Nc3ccc(C(F)(F)F)cc3)cccc2C1=O,-10.8,/,/,12.4,-28.9,25.7*
COc1cccc(N2CCN(C(=O)CCNS(=O)(=O)c3ccc(F)c(F)c3)CC2)c1,2.3,/,/,28.5*,5.3,-1.1
c1ccc(-c2sc3ccccc3c2-c2ccc(OCCN3CCCC3)cc2)cc1,5.2,/,/,6.7,-1.5,-6.6
Cc1ccc(S(=O)(=O)N2[C@@H](c3ccc(Cl)cc3)C(C(=O)O)=C[C@H]2C(C)(C)C)cc1,2.7,/,/,1.1,-2.3,51.1*
COc1ccc(CCNCc2ccc(OCc3ccc(Cl)nc3)c(OC)c2)cc1OC,0.7,-1.7,-2.9,-0.7,2.9,3.5
CC1(c2ccc(Cl)cc2Cl)NC(=O)N(CC(=O)NC2CCCCC2)C1=O (configuration not stated),0.9,/,/,-0.5,4.8,6.0
CCOc1cc(/C=C2\SC(=O)N(c3ccc(O)cc3)C2=O)ccc1O,1.8,-1.8,10.2*,6.9,3.8,-2.1
COc1cc(S(=O)(=O)NCC2(N3CCCCC3)CCCCC2)ccc1NC(C)=O,9.7,/,/,/,-1.0,1.9
Cc1nc2ccccn2c1-c1ccnn1S(=O)(=O)c1ccc(F)cc1,-2.7,-1.6,0.2,3.4,12.1,31.0*
COc1ccc(/C=N/NC(=O)c2nn(C)cc2Br)cc1CSCc1ccco1,6.5,18.2*,1.8,-40.0,10.9,-5.1
O=C(CC(CC(=O)c1ccc(Cl)cc1)c1ccccc1C(=O)O)c1ccc(Cl)cc1,2.2,-3.5,11.6*,2.2,-6.3,13.0
O=C(Nc1ccccc1N1CCN(C(=O)c2ccccc2)CC1)c1ccc(Br)o1,5.5,5.9*,-2.9,2.8,-0.6,3.2
CC(C)CC(=O)O/N=C1\C(=O)N(Cc2ccc(Cl)cc2)c2ccc([N+](=O)[O-])cc21,/,0.1,-2.1,35.4*,/,/
Oc1cccc(-n2nnnc2SCc2ccccc2F)c1,6.0,-2.2,-2.1,12.2,-0.3,7.8
NNc1nnc2c3cc(F)ccc3n(CCc3ccccc3)c2n1,-0.6,-2.1,-3.6,-0.8,-9.6,1.4
SMILES,PAFAH1B3 FP inh,IMP-1 inhibitor,VIM-2 inh,pPAFAH inh,PAFAH2 inh,PAFAH1B2 FP inh
Cc1ccc(C)n1-c1ccc(C(=O)O)cc1,/,-5.8,-2.6,30.6*,/,/
COC(=O)C1CCN(C2=C(NS(=O)(=O)c3ccc(Cl)cc3)C(=O)c3ccccc3C2=O)CC1,7.3,-1.3,8.4*,11.6,2.3,7.7
Cc1sc(-c2ccncc2)nc1OC(=O)c1cc(Cl)cc(Cl)c1,-1.9,5.7*,-1.5,-1.0,3.3,4.9
OCc1nc2ccccc2n1CCCCOc1ccccc1,6.3,/,/,1.9,5.4,7.1
CCOc1ccc(NS(=O)(=O)c2ccc(C(=O)N3CCN(c4ncccn4)CC3)cc2)cc1,8.6,-1.4,-3.3,26.7*,-5.7,4.3
CCC(=O)OC1(C)C(=O)C=C2C=C(C3CC3)OC=C2C1=O (configuration not stated),10.2,/,/,8.0,2.4,10.6
Cc1ccc(-c2csc(NCCn3c(C)nc4cc(C(F)(F)F)ccc43)n2)cc1,5.2,/,/,4.0,1.4,36.7*
CCN(CC(=O)Nc1ccccc1OC)C(=O)CCOc1ccc(C(C)(C)C)cc1,-2.3,/,/,7.7,3.8,29.9*
CCn1c2ccccc2c2cc(NC(=O)COC(=O)c3ccc(O)cc3)ccc21,12.8,/,/,32.8*,24.3,-0.7
O=C(NC12CC3CC(CC(C3)C1)C2)OCCNC1CCCCC1,-2.8,4.5*,0.5,1.5,-0.5,3.0
O=C(Nc1ccnn1C1CCN(C(=O)c2cc(Cl)ccc2F)CC1)C1CCOC1 (configuration not stated),9.2,-1.0,-0.9,4.6,3.1,1.9
CCOc1ncccc1C(=O)OCC(=O)Nc1cc(C)ccc1C,-6.0,-2.5,-2.5,23.6,13.0,0.7
O=C(COC(=O)c1cc(-c2ccco2)nc2ccccc12)NCc1ccc2c(c1)OCO2,6.1,-1.8,-2.7,26.4*,2.5,0.0
OC(c1ccc(Cl)cc1)c1nnc(-c2ccccc2)o1 (configuration not stated),0.2,-4.2,-3.4,-2.4,3.0,24.5*
COc1ccc(NC(=O)COC(=O)C2CCC(C(C)(C)C)CC2)c([N+](=O)[O-])c1 (configuration not stated),10.9,-0.7,-3.1,5.1,6.3,4.7
O=C(CC(c1ccco1)C1CCCCC1=O)c1ccccc1 (configuration not stated),4.6,-1.7,0.5,2.2,-0.5,2.7
CC(C)CNC(=O)C(=O)Nc1cc2c3c(c1)C(C)C(=O)N3CCC2 (configuration not stated),1.3,-1.1,-1.4,-0.9,6.7,-0.3
Cc1ccc(/C([O-])=C(/C(=S)NCc2ccco2)[n+]2ccccc2)cc1,/,2.0,-1.1,6.0,/,/
CCC1OC23CCCCC2C(C#N)(C(=N)O3)C1(C#N)C#N (configuration not stated),32.7*,-1.0,0.5,9.4,47.5*,33.5*
O=C(CNC(=O)c1ccc(Cl)cc1Cl)OCn1nnc2ccccc2c1=O,2.2,/,/,-1.3,4.6,5.3
Cc1nn(-c2ccccc2)c2sc(-c3nnc(SCC(=O)O)o3)cc12,9.1,-3.1,2.4,1.8,8.6,6.5
COC(=O)c1[nH]c2cc(OC)ccc2c1NC(=O)CCN1CCN(c2ccccc2)CC1,2.2,0.4,-2.8,4.0,-8.2,-0.8
